These results are taken from ChEMBL document CHEMBL1765056, “Cytotoxic oleanane-type saponins from Albizia inundata” (J Nat Prod, 2011).

Each structure is given as a SMILES string. The source made the active and inactive calls. The rule behind the calls is not given here.

What all share (assay type): functional, cell-based
For assay [1], the system named is SK-MEL-28. Put plainly: Cytotoxicity against human SK-MEL-28 cells harboring BRAF […]/PTEN mutation assessed as cell viability by MTS assay. In outline:
(§1)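 Pure compounds tested at five concentrations from 50 nM to 20 uM. Readout is MTS viability, with IC50 derived per cell line. JMAR and MDA1986 are head and neck squamous carcinoma lines. B16F10 is a murine melanoma line and SKMEL28 a human melanoma line, both BRAF V600E; SKMEL28 also carries a PTEN mutation.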
For orientation: Tetrazolium dyes change colour on reduction, which living cells bring about.

Assay [2] in a line: Cytotoxicity against human MDA1986 cells assessed as cell viability by MTS assay. In outline: as §1
A short description of assay [3]: Cytotoxicity against human JMAR cells assessed as cell viability by MTS assay. In outline:
as §1

Assay [4] relates to B16-F10. Description: Cytotoxicity against mouse B16F10 cells harboring BRAF […] mutation assessed as cell viability by MTS assay. In outline:
as §1

Assay [5] deals with B16-F10. Description: Cytotoxicity against mouse B16F10 cells harboring BRAF […] mutation assessed as membrane disintegration by phase contrast microscopy. The gist of the method: (§2)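 Cells treated with increasing concentrations of saponins, then examined by phase-contrast microscopy for membrane disintegration.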
The species entered for assay [6] is Homo sapiens. Put plainly: Cytotoxicity against human MDA1986 cells assessed as membrane disintegration by phase contrast microscopy. In outline: as §2
Assay [7] relates to JMAR. Description: Cytotoxicity against human JMAR cells assessed as membrane disintegration by phase contrast microscopy. In outline:
as §2

Assay [8] has as its system SK-MEL-28. Description: Cytotoxicity against human SK-MEL-28 cells harboring BRAF […]/PTEN mutation assessed as membrane disintegration by phase contrast microscopy. The gist of the method: as §2

Turning to `CC1(C)CC[C@]2(C(=O)O)[C@H](O)C[C@]3(C)C(=CC[C@@H]4[C@@]5(C)CC[C@H](O[C@@H]6O[C@H](CO[C@@H]7OC[C@H](O)[C@H](O)[C@H]7O[C@@H]7OC[C@H](O)[C@H](O)[C@H]7O)[C@@H](O)[C@H](O)[C@H]6O[C@@H]6O[C@H](CO)[C@@H](O)[C@H](O)[C@H]6O)C(C)(C)[C@@H]5CC[C@]43C)[C@@H]2C1`, the IC50 in assay [1], in assay [2], in assay [3] and in assay [4] was above 20 µM throughout.
In the case of `CC(=O)N[C@H]1[C@H](O[C@H]2CC[C@]3(C)[C@H]4CC=C5[C@@H]6CC(C)(C)CC[C@]6(C(=O)O)[C@H](O)C[C@@]5(C)[C@]4(C)CC[C@H]3C2(C)C)O[C@H](CO[C@@H]2OC[C@H](O)[C@H](O)[C@H]2O)[C@@H](O)[C@@H]1O`, the outcome in assay [5], in assay [6], in assay [7] and in assay [8] was inactive. For the same molecule, the IC50 (commonly the concentration that inhibits the measured activity by half) turned out to be 9.2 µM in assay [1], 1.8 µM in assay [2], 2.8 µM in assay [3] and 5.1 µM in assay [4].
With `CC1(C)CC[C@]2(C(=O)O)[C@H](O)C[C@]3(C)C(=CC[C@@H]4[C@@]5(C)CC[C@H](O[C@@H]6O[C@H](CO[C@@H]7OC[C@H](O)[C@H](O)[C@H]7O[C@@H]7OC[C@@H](O)[C@H](O)[C@H]7O)[C@@H](O)[C@H](O)[C@H]6O[C@@H]6O[C@H](CO)[C@@H](O)[C@H](O)[C@H]6O)C(C)(C)[C@@H]5CC[C@]43C)[C@@H]2C1`, the IC50 in assay [1], in assay [2], in assay [3] and in assay [4] was above 20 µM each time.
With `CC(=O)N[C@H]1[C@H](O[C@H]2CC[C@]3(C)[C@H]4CC=C5[C@@H]6CC(C)(C)CC[C@]6(C(=O)O)CC[C@@]5(C)[C@]4(C)CC[C@H]3C2(C)C)O[C@H](CO[C@@H]2OC[C@H](O)[C@H](O)[C@H]2O)[C@@H](O)[C@@H]1O`, the result in assay [5], in assay [6], in assay [7] and in assay [8] was inactive. Further, the IC50 was found to be 12.4 µM in assay [1], 7.3 µM in assay [2], 8.7 µM in assay [3] and 4.7 µM in assay [4].
Consider `CC(=O)N[C@H]1[C@H](O[C@H]2CC[C@]3(C)[C@H]4CC=C5[C@@H]6CC(C)(C)[C@@H]7C[C@]6(C(=O)O7)[C@H](O)C[C@@]5(C)[C@]4(C)CC[C@H]3C2(C)C)O[C@H](CO[C@@H]2OC[C@H](O)[C@H](O)[C@H]2O[C@@H]2OC[C@@H](O)[C@H](O)[C@H]2O)[C@@H](O)[C@@H]1O` [PROSAPOGENIN 4], for which the IC50 in assay [1], in assay [2], in assay [3] and in assay [4] was above 20 µM in each case.
`CC1(C)CC[C@]2(C(=O)O)CC[C@]3(C)C(=CC[C@@H]4[C@@]5(C)CC[C@H](O[C@@H]6O[C@H](CO[C@@H]7OC[C@H](O)[C@H](O)[C@H]7O[C@@H]7OC[C@@H](O)[C@H](O)[C@H]7O)[C@@H](O)[C@H](O)[C@H]6O)C(C)(C)[C@@H]5CC[C@]43C)[C@@H]2C1` [PITHEDULOSIDE C]: the result in assay [5], in assay [6], in assay [7] and in assay [8] was inactive. The IC50 in assay [1] turned out to be 8.6 µM; in assay [2] it was 9 µM; in assay [3], 10.1 µM; in assay [4], 6.9 µM.
For the molecule `CC(=O)N[C@H]1[C@H](O[C@H]2CC[C@]3(C)[C@H]4CC=C5[C@@H]6CC(C)(C)[C@@H]7C[C@]6(C(=O)O7)[C@H](O)C[C@@]5(C)[C@]4(C)CC[C@H]3C2(C)C)O[C@H](CO[C@@H]2OC[C@H](O)[C@H](O)[C@H]2O[C@@H]2OC[C@H](O)[C@H](O)[C@H]2O)[C@@H](O)[C@@H]1O`, the half-inhibitory concentration (IC50) in assay [1], in assay [2], in assay [3] and in assay [4] was above 20 µM each time.
Consider `CC1(C)CC[C@]2(C(=O)O)CC[C@]3(C)C(=CC[C@@H]4[C@@]5(C)CC[C@H](O[C@@H]6O[C@H](CO[C@@H]7OC[C@H](O)[C@H](O)[C@H]7O[C@@H]7OC[C@H](O)[C@H](O)[C@H]7O)[C@@H](O)[C@H](O)[C@H]6O)C(C)(C)[C@@H]5CC[C@]43C)[C@@H]2C1`, for which the outcome in assay [5], in assay [6], in assay [7] and in assay [8] was inactive. Besides, the 50% inhibitory concentration (IC50) in assay [1] is 8.1 µM; in assay [2], 8.2 µM; in assay [3] it was 11.5 µM; in assay [4], 6.3 µM.
With `CC1(C)CC[C@]2(C(=O)O)CC[C@]3(C)C(=CC[C@@H]4[C@@]5(C)CC[C@H](O[C@@H]6O[C@H](CO)[C@@H](O)[C@H](O)[C@H]6O[C@@H]6O[C@H](CO)[C@@H](O)[C@H](O)[C@H]6O)C(C)(C)[C@@H]5CC[C@]43C)[C@@H]2C1` [ACUTOSIDE A], the IC50 in assay [1], in assay [2], in assay [3] and in assay [4] was above 20 µM throughout.
